Measured values reported in ChEMBL document CHEMBL1132655, “Discovery of novel disaccharide antibacterial agents using a combinatorial library approach” (J Med Chem, 1999).
Converted amounts (≈) assume the structure as drawn.

Legend:
[1] = tested on: Enterococcus faecium; assay: Compound was tested for the inhibition of cell wall biosynthesis and growth against Enterococcus faecium (ATCC49624) (sensitive strain); type: functional
Summary of the method: (§1)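 Broth microdilution MIC in brain heart infusion medium with 0.1% casamino acids. Log-phase cells were diluted to about 5×10^5 CFU/mL and exposed to compound serially diluted in DMSO (5% final DMSO). OD600 was read in microtiter plates. MIC (µg/mL) was called where [OD600 control − OD600 test]/[OD600 control − OD600 media] × 100 > 90%.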

[2] = tested on: Enterococcus faecium; assay: Compound was tested for the inhibition of cell wall biosynthesis and growth against Enterococcus faecium (ATCC51559) (Vancomycin-resistant); type: functional; summary of the method: as §1
[3] = tested on: Enterococcus faecalis; assay: Compound was tested for the inhibition of cell wall biosynthesis and growth against Enterococcus faecalis (ATCC 29212) (sensitive strain); type: functional; summary of the method: as §1
[4] = tested on: Enterococcus faecalis; assay: Compound was tested for the inhibition of cell wall biosynthesis and growth against Enterococcus faecalis (ATCC51575) (Vancomycin-resistant); type: functional; summary of the method: as §1
[5] = tested on: Enterococcus faecalis; assay: Compound was tested for the inhibition of cell wall biosynthesis and growth against Enterococcus faecalis (CL4877) (Vancomycin-resistant); type: functional; summary of the method: as §1
[6] = tested on: Escherichia coli; assay: Compound was tested for the inhibition of cell wall biosynthesis and growth against Escherichia coli (BAS849) (super-sensitive permeability mutant of E. coli) (sensitive strain); type: functional
Summary of the method: (§2)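 MIC by broth dilution in brain heart infusion medium with 0.1% casamino acids. Log-phase cells diluted to about 5×10^5 CFU/mL and exposed to compound serially diluted in DMSO (5% final DMSO). OD600 read on a plate reader; MIC taken as the concentration giving >90% growth inhibition relative to untreated control, corrected for medium blank.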

[7] = The compound was tested for inhibitory activity against PGP30 bacterial cell wall biosynthesis; type: functional, Bacteria
[8] = tested on: Staphylococcus epidermidis; assay: Compound was tested for the inhibition of cell wall biosynthesis and growth against Staphylococcus epidermidis (ATCC 12228) (sensitive strain); type: functional; summary of the method: as §2
[9] = tested on: Staphylococcus aureus; assay: Compound was tested for the inhibition of cell wall biosynthesis and growth against Staphylococcus aureus (ATCC 29213) (sensitive strain); type: functional; summary of the method: as §1
[10] = tested on: Staphylococcus aureus; assay: Compound was tested for the inhibition of cell wall biosynthesis and growth against Staphylococcus aureus (ATCC 43300) (Methicillin-resistant); type: functional; summary of the method: as §1
[11] = tested on: Enterococcus faecalis; assay: Compound was tested for the inhibition of cell wall biosynthesis and growth against Enterococcus faecalis (CL5244) (Vancomycin-resistant); type: functional; summary of the method: as §1
[12] = tested on: Enterococcus faecium; assay: Compound was tested for the inhibition of cell wall biosynthesis and growth against Enterococcus faecium (CL4931) (Vancomycin-resistant); type: functional; summary of the method: as §1
[13] = tested on: Enterococcus faecium; assay: Compound was tested for the inhibition of cell wall biosynthesis and growth against Enterococcus faecium (ATCC49624) (sensitive strain)

SMILES | MIC [1] [µg/mL] | MIC [2] [µg/mL] | MIC [3] [µg/mL] | MIC [4] [µg/mL] | MIC [5] [µg/mL] | MIC [6] [µg/mL] | IC50 [7] [µg/mL] | MIC [8] [µg/mL] | MIC [9] [µg/mL] | MIC [10] [µg/mL] | MIC [11] [µg/mL] | MIC [12] [µg/mL] | MIC [13] [µg/mL]
CCCCCCCCCCCCOP(=O)(O)OC1OC(C(N)=O)C(O)C(NC(=O)Nc2ccc(Cl)c(C(F)(F)F)c2)C1OC1OC(CO)C(O)C(O)C1NC(=O)c1cccc(C(F)(F)F)c1 (stereo unspecified) | 12.5 (≈ 12.6 µM) | 12.5 (≈ 12.6 µM) | 3.12 (≈ 3.13 µM) | 12.5 (≈ 12.6 µM) | 3.13 (≈ 3.14 µM) | 12.5 (≈ 12.6 µM) | 15.4 (≈ 15.5 µM) | 12.5 (≈ 12.6 µM) | 6.25 (≈ 6.28 µM) | 6.25 (≈ 6.28 µM) | 3.13 (≈ 3.14 µM) | 3.13 (≈ 3.14 µM) | –
CCCCCCCCCCCCO[C@H](COP(=O)(O)OC1OC(C(N)=O)C(OC)C(NC(=O)Nc2ccc(Cl)c(C(F)(F)F)c2)C1OC1OC(CO)C(O)C(O)C1NC(=O)c1ccccc1)C(=O)O (stereo partly specified) | – | 12.5 (≈ 12.1 µM) | 12.5 (≈ 12.1 µM) | 25 (≈ 24.3 µM) | 6.25 (≈ 6.07 µM) | 25 (≈ 24.3 µM) | 6.8 (≈ 6.61 µM) | 12.5 (≈ 12.1 µM) | 12.5 (≈ 12.1 µM) | 25 (≈ 24.3 µM) | 12.5 (≈ 12.1 µM) | 25 (≈ 24.3 µM) | 12.5 (≈ 12.1 µM)
CN[C@H](CC(C)C)C(=O)N[C@H]1C(=O)N[C@@H](CC(N)=O)C(=O)N[C@H]2C(=O)N[C@H]3C(=O)N[C@H](C(=O)N[C@H](C(=O)O)c4cc(O)cc(O)c4-c4cc3ccc4O)[C@H](O)c3ccc(c(Cl)c3)Oc3cc2cc(c3O[C@@H]2O[C@H](CO)[C@@H](O)[C@H](O)[C@H]2O[C@H]2C[C@](C)(N)[C@H](O)[C@H](C)O2)Oc2ccc(cc2Cl)[C@H]1O [VANCOMYCIN] | 0.78 (≈ 0.538 µM) | > 125 | 6.25 (≈ 4.31 µM) | > 125 | > 125 | 0.78 (≈ 0.538 µM) | 5.2 (≈ 3.59 µM) | 3.13 (≈ 2.16 µM) | 3.13 (≈ 2.16 µM) | 3.13 (≈ 2.16 µM) | 15.6 (≈ 10.8 µM) | > 125 | –
C=C(C/C=C(\C)CCC=C(C)C)CCC(C)(C)/C=C/CC/C(C)=C\CO[C@H](COP(=O)(O)O[C@H]1O[C@@H](C(N)=O)[C@@](C)(O)[C@H](OC(N)=O)[C@@H]1O[C@@H]1O[C@@H](CO[C@@H]2O[C@@H](CO)[C@@H](O)[C@H](O)[C@@H]2O)[C@@H](O[C@@H]2O[C@@H](C)[C@@H](O[C@@H]3O[C@@H](C(=O)NC4=C(O)CCC4=O)[C@H](O)[C@H](O)[C@@H]3O)[C@H](O)[C@@H]2NC(C)=O)[C@@H](O)[C@@H]1NC(C)=O)C(=O)O [MOENOMYCIN] | > 200 | 1.56 (≈ 0.986 µM) | 0.078 (≈ 0.0493 µM) | 0.062 (≈ 0.0392 µM) | 0.062 (≈ 0.0392 µM) | 0.025 (≈ 0.0158 µM) | 0.025 (≈ 0.0158 µM) | 0.025 (≈ 0.0158 µM) | 0.05 (≈ 0.0316 µM) | 0.062 (≈ 0.0392 µM) | 0.062 (≈ 0.0392 µM) | 0.39 (≈ 0.246 µM) | –
CCCCCCCCCCCCO[C@H](COP(=O)(O)OC1OC(C(N)=O)C(O)C(NC(=O)Nc2ccc(OC(F)(F)F)cc2)C1OC1OC(CO)C(O)C(O)C1NC(=O)c1cccc(C(F)(F)F)c1)C(=O)O (stereo partly specified) | 6.25 (≈ 5.87 µM) | 12.5 (≈ 11.7 µM) | 6.25 (≈ 5.87 µM) | 25 (≈ 23.5 µM) | 6.25 (≈ 5.87 µM) | > 25 | 9.2 (≈ 8.64 µM) | 6.25 (≈ 5.87 µM) | 6.25 (≈ 5.87 µM) | 6.25 (≈ 5.87 µM) | 6.25 (≈ 5.87 µM) | 6.25 (≈ 5.87 µM) | –
CCCCCCCCCCCCOP(=O)(O)OC1OC(C(N)=O)C(OC)C(NC(=O)Nc2ccc(Cl)c(C(F)(F)F)c2)C1OC1OC(CO)C(O)C(O)C1NC(=O)c1cccc(C(F)(F)F)c1 (stereo unspecified) | 6.25 (≈ 6.19 µM) | 6.25 (≈ 6.19 µM) | 6.25 (≈ 6.19 µM) | 6.25 (≈ 6.19 µM) | 3.12 (≈ 3.09 µM) | 12.5 (≈ 12.4 µM) | 8.2 (≈ 8.12 µM) | 6.25 (≈ 6.19 µM) | 6.25 (≈ 6.19 µM) | 6.25 (≈ 6.19 µM) | 6.25 (≈ 6.19 µM) | 6.25 (≈ 6.19 µM) | –
CCCCCCCCCCCCO[C@H](COP(=O)(O)OC1OC(C(N)=O)C(O)C(NC(=O)Nc2ccc(Cl)c(C(F)(F)F)c2)C1OC1OC(CO)C(O)C(O)C1NC(=O)c1cccc(C(F)(F)F)c1)C(=O)O (stereo partly specified) | 6.25 (≈ 5.77 µM) | 6.25 (≈ 5.77 µM) | 3.12 (≈ 2.88 µM) | 12.5 (≈ 11.5 µM) | 3.13 (≈ 2.89 µM) | 12.5 (≈ 11.5 µM) | 10.6 (≈ 9.78 µM) | 12.5 (≈ 11.5 µM) | 12.5 (≈ 11.5 µM) | 12.5 (≈ 11.5 µM) | 3.13 (≈ 2.89 µM) | 6.25 (≈ 5.77 µM) | –
CCCCCCCCCCCCCCC(OP(=O)(O)OC1OC(C(N)=O)C(OC)C(NC(=O)Nc2ccc(Cl)c(C(F)(F)F)c2)C1OC1OC(CO)C(O)C(O)C1NC(=O)c1cccc(C(F)(F)F)c1)C(=O)O (stereo unspecified) | 3.12 (≈ 2.85 µM) | 3.12 (≈ 2.85 µM) | 3.12 (≈ 2.85 µM) | 6.25 (≈ 5.71 µM) | 3.12 (≈ 2.85 µM) | > 25 | 9.2 (≈ 8.4 µM) | 6.25 (≈ 5.71 µM) | 6.25 (≈ 5.71 µM) | 3.12 (≈ 2.85 µM) | 6.25 (≈ 5.71 µM) | 6.25 (≈ 5.71 µM) | –
